# Compounds with a hit are over-represented: about 4.8% of the library has one in this group of screens.
# CSC inhib – blocks cancer stem cells; AID 2717; actives 1.1% (n = 300,000); inhibition, % at 7.5 µM; cancer stem cell-like cells viability, luminescence; in the data active = inhibition above about 75%; inconclusive = no clear call, values can overlap the other calls; tested in HMLE shEcad cells
# UPR CHOP act – activators of apoptotic arm of unfolded protein response (CHOP) | CHO-CHOP luciferase reporter, UPR activation, luminescence; percent of tunicamycin response over DMSO baseline | activation, % at 10 µM | actives 0.34% (n = 330,000);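 active = at 10 µM dose, activation of 40% or more, normalized to positive control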;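 note: 100% = tunicamycin at 10 µg/mL and 0% = DMSO alone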
#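 Assay system: CHO cells with stable CHOP pathway luciferase reporter; Buffer or medium: F12 plus 10% serum; Times: 16-18 h cell attachment, then 6 h compound exposure, 37 °C; Signal: luciferase luminescence; Read-out basis: percent activation relative to tunicamycin control; Control set: tunicamycin high control, DMSO low control.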
# Beta apoptosis – beta cell apoptosis inhibition | actives 0.8% (n = 300,000) | INS-1E cytokine-induced death, ATP luminescence, 48 h; percent of positive-control rescue, neutral wells zero | AID 435005 | protection from apoptosis, % (no concentration beside the values);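 active = Every replicate reaches about 75%, or at least half do and their mean reaches it too, limit read from the data; inconclusive = At least half of replicates reach the limit but their mean does not; inactive = Under half of replicates reach the limit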;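 note: 0% = cytokine-treated negative control wells and 100% = positive control rescue; higher means more ATP so stronger rescue from cytokine killing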
# UPR XBP1 act – activators of adaptive arm of unfolded protein response (XBP1). activation, % at 20 µM. AID 463104. actives 0.33% (n = 330,000). CHO-XBP1 luciferase reporter, IRE1-XBP1 UPR activation, luminescence; percent of tunicamycin response, DMSO as zero;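 active = versus positive control, 20 µM dose yields 30% or more activation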;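 note: 100% = tunicamycin at 10 µg/mL and 0% = DMSO only wells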
#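 assay system = CHO-XBP1 luciferase reporter cells | amount = 1000 cells/well | buffer or medium = F12 plus 10% FBS | compound dosing = single point, 20 µM final compound, 1% DMSO | incubation = 16-18 h cell attachment at 37 °C, then 6 h compound exposure | detection = Steady-Glo luminescence read | controls = tunicamycin 10 µg/mL and vehicle-only wells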
# Mdm2 MdmX PPI – human Mdm2/MdmX binding inhibition | O15151+Q00987 | SaOS-2 split-luciferase Mdm2/MdmX complementation, luminescence | inhibition, % at 8 µM | actives 3% (n = 330,000);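 active = inhibition of at least 50% at 8 µM in the primary screen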
# SKKanGAS inh – SKKanGAS growth inhibition; S. pyogenes SKKanGAS, kanamycin growth, BacTiter-Glo, 6 h; actives 1.3% (n = 300,000); inhibition, % at 7.5 µM; AID 1662;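 active = mean replicate score, as percent of positive control median, at least 50; inconclusive = mean below 50 but one replicate at or above 50; inactive = mean and every replicate below 50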;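 note: strain carries kanamycin resistance gene driven by streptokinase promoter and grows in 40 µg/ml kanamycin; loss of luminescence reflects streptokinase promoter inhibition or plain growth inhibition; 0% = median of DMSO wells and 100% = positive control at its reference dose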
# The depositor's hits bear a star; ? = inconclusive; / = no result given.
SMILES,CSC inhib,UPR CHOP act,Beta apoptosis,UPR XBP1 act,Mdm2 MdmX PPI,SKKanGAS inh
Cc1cc(C)n(C(C)CNS(=O)(=O)c2ccc(Cl)cc2)n1 (stereo not given),-6.3,0.0,0.2,1.9,19.2,-0.4
COc1ccccc1Nc1nc(-c2sc(NC(=O)c3ccc([N+](=O)[O-])cc3)nc2C)cs1,14.8,3.2,5.7,32.0*,10.5,21.4
CC(=O)N1CCc2c(sc(NC(=O)C3CC3)c2-c2nc3ccccc3s2)C1,20.6,-0.7,22.4,3.3,20.1,19.0
CCOC(=O)C1=C(O)c2ccccc2C(=O)/C1=C\c1ccc(C)cc1,54.3,/,-2.1,/,/,/
COc1ccc(N2C(=O)C(C)(C)C2c2c(O)ccc3ccccc23)cc1 (stereo not given),17.3,0.7,2.1,-5.7,2.6,16.4
O=C(O)c1ccc2c(c1)S(=O)(=O)c1cc(Cl)ccc1C2=O,-18.9,2.7,-1.6,6.5,15.0,/
Cc1cccc(C(=O)Nc2scc(-c3ccc(Br)cc3)c2C(=O)O)c1,17.2,3.8,7.1,-1.0,22.0,89.4*
N#Cc1c(-c2c(Cl)cccc2Cl)noc1/C=C/Nc1ccc(C(=O)O)cc1,-16.2,-0.2,-10.0,1.5,38.4,58.8*
Cc1ccc(NC(=O)Cn2c(=O)oc3cc(S(=O)(=O)N4CCC(C)CC4)ccc32)cc1C,-0.7,0.7,76.0*,-3.5,16.7,2.2
O=C(CSc1ccccc1)N1CCCC(Nc2ccccc2)C1 (stereo not given),-5.0,3.4,5.8,-3.6,12.4,-1.6
O=C(C(Cl)Cl)N1c2ccccc2OCC1c1ccccc1 (stereo not given),12.4,-3.5,76.2*,-1.2,27.7,4.8
O=[N+]([O-])c1ccc(N/N=C/c2cccc(O)c2O)cc1,95.6*,25.0,25.0,8.3,-23.9,-3.5
CC1(C)CN(c2ccccc2)N(C(=O)c2ccc(C#N)cc2)C1=O,90.7*,0.6,-11.2,2.8,6.9,1.3
CCCc1nc2ccccc2c(=O)n1CC(=O)c1ccc(F)cc1,1.4,0.7,2.5,0.1,4.3,-1.7
CCOC(=O)C1CCN(C(c2cccnc2)c2c(NC(=O)c3ccco3)sc(C)c2C)CC1 (stereo not given),-0.4,-0.2,-5.5,2.2,-10.6,6.5
COc1cc(C(O)c2nc3ccccc3s2)cc(OC)c1OC (stereo not given),-2.8,-1.0,23.9,-2.1,26.8,1.4
Cc1nn(C)c(C)c1CN(Cc1nc(CCC(C)C)no1)C(C)C,-1.3,1.3,93.9*,-0.5,0.7,-13.1
Cc1nc(N/N=C/c2ccccn2)sc1C,69.8,/,110.0*,/,/,/
COc1cccc(-c2cc(C(F)(F)F)nc(N3CCCCC3)n2)c1,24.4,0.1,11.9,-0.1,-33.0,57.5*
CCC1CCCCN1S(=O)(=O)c1ccc(S(=O)(=O)N(Cc2ccccn2)CC2CCCO2)cc1 (stereo not given),79.0*,0.8,72.5,-3.6,6.7,-6.1
Cc1ccc(S(=O)(=O)N2CCN(C(=O)CSc3ncn[nH]3)CC2)c(C)c1,-8.3,-2.0,-12.5,0.2,15.1,-3.1
Cc1ccc(C)c(OCCCCN2CCNCC2)c1C,128.9*,2.9,2.4,-3.3,-22.6,-14.9
CCOCCCNCc1ccc(OC)c(OC)c1,-4.8,1.2,4.2,-2.1,28.2,-2.6
O=C(O)c1ccc(Cl)c(S(=O)(=O)Nc2ccc(OCc3ccccc3)cc2)c1,0.4,3.4,/,1.7,-9.4,29.7
O=C(NCc1cccs1)c1nc2c(nnn2Cc2ccccc2Cl)c(=O)[nH]1,110.8*,/,5.1,/,/,18.9
O=C(NNc1ccccc1Br)C(=O)n1ccc2ccccc21,85.1*,1.0,-11.4,-2.6,-5.9,11.8
CC(C)Nc1nc(NC(C)C)nc(SCCOC(=O)Nc2ccc(Cl)cc2Cl)n1,90.3*,1.6,6.8,-0.6,29.7,33.7

# Bioassay records deposited in PubChem BioAssay by several laboratories.
